Results of several laboratories.
Compare with care: the assays were run in different laboratories. In brackets after ≈: the same amount, converted by molar mass.

`Clc1ccccc1C(c1ccccc1)(c1ccccc1)n1ccnc1` has an inhibition zone of 23 mm (Fusarium solani; microbial growth, disc diffusion; 20000 µg/mL).
For `CCCCCCCCN1CCN(CC(O)(Cn2cncn2)c2ccc(F)cc2F)CC1` (stereo not drawn), the MIC was 7.8 µg/mL (≈ 17.9 µM) (Pichia kudriavzevii; microbial growth, broth dilution; ATCC6258; 48 h).
`COC(=O)COc1cccc(NC(=O)C2(c3ccc(Cl)cc3)CC2)c1` gave a GI50 of 2100 nM (U-937; cell growth or viability, ATP luminescence; 72 h).
For `C[C@@H](c1ncncc1F)[C@](O)(Cn1cncn1)c1ccc(F)cc1F`, the IC50 was 1320 nM (Acanthamoeba quina; parasite growth, resazurin; 96 h).
`COC(=O)COc1ccc(NC(=O)C2(c3ccccc3)CC2)cc1` has a GI50 of 4200 nM (U-937; cell growth or viability, ATP luminescence; 72 h).
For `C[C@@H]1[C@H](O)[C@@H](C)/C=C/C=C/C=C/C=C/C=C/C=C/C=C/[C@H](O[C@@H]2O[C@H](C)[C@@H](O)[C@H](N)[C@@H]2O)C[C@@H]2O[C@](O)(C[C@@H](O)C[C@@H](O)[C@H](O)CC[C@@H](O)C[C@@H](O)CC(=O)O[C@H]1C)C[C@H](O)[C@H]2C(=O)O`, the MFC was 1.35 µM (≈ 1.25 µg/mL) (Pichia kudriavzevii; microbial killing; ATCC6258).
With `Cc1cc(=O)oc2ccc(-c3cc(-c4ccc(Cl)cc4)nc(N)n3)c(O)c12` the inhibition was 60% (KB; cell growth or viability, MTT; 128 µg/mL, 72 h).
The GI50 of `COC(=O)COc1ccc(NC(=O)C2(c3ccc(Cl)cc3)CC2)cc1` is reported as 3900 nM (U-937; cell growth or viability, ATP luminescence; 72 h).
The inhibition of `Cc1cc(=O)oc2ccc(-c3cc(-c4ccc(Br)cc4)nc(N)n3)c(O)c12` is reported as 2% (KB; cell growth or viability, MTT; 8 µg/mL, 72 h).
The IC50 of `C[C@@H]1[C@H](O)[C@@H](C)/C=C/C=C/C=C/C=C/C=C/C=C/C=C/[C@H](O[C@@H]2O[C@H](C)[C@@H](O)[C@H](N)[C@@H]2O)C[C@@H]2O[C@](O)(C[C@@H](O)C[C@@H](O)[C@H](O)CC[C@@H](O)C[C@@H](O)CC(=O)O[C@H]1C)C[C@H](O)[C@H]2C(=O)O` is reported as 0.54 µg/mL (Pichia kudriavzevii; microbial growth; ATCC6258).
For `Cc1cc(=O)oc2ccc(-c3cc(-c4cccc([N+](=O)[O-])c4)nc(N)n3)c(O)c12`, the inhibition was 28% (KB; cell growth or viability, MTT; 32 µg/mL, 72 h).
`CCCCCCCCCN1CCN(CC(O)(Cn2cncn2)c2ccc(F)cc2F)CC1` (stereo not drawn) has an MIC of 0.975 µg/mL (≈ 2.17 µM) (Pichia kudriavzevii; microbial growth, broth dilution; ATCC6258; 48 h).
